PMC9623456 (RSC Advances, 2022)
Converted amounts (≈) assume the structure as drawn.

How the values were obtained:
[1] = tested on: mouse embryo cell lines 3T3-L1; assay: MTT assay; format: cell-based; settings: for IC50: Mus musculus, 3T3-L1, read-out: 3T3-L1 IC50
In short: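 MTT metabolic-activity assay in mouse embryo 3T3-L1 cells exposed to a range of test-compound concentrations. Percent viability was calculated by formula and plotted against concentration in μg ml−1. IC50 was taken from the dose–response curve as the concentration giving 50% growth suppression.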

3T3-L1 cells = assay: Scratch wound assay; format: cell-based, mouse; settings: 3T3-L1, 24 hours
In short: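 Scratch assay: 3T3-L1 cells were grown to confluence, then wounded with a pipette tip and treated with test compounds. Wound width was measured at the time of scratching and again after 24 h.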

mice = assay: Acute oral toxicity study; format: in vivo
In short: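 OECD 420 fixed-dose procedure in mice. Animals were dosed orally in stepwise groups at fixed doses of 5, 50, 300 and 2000 mg kg−1. Further groups received higher or lower fixed doses depending on the presence or absence of toxicity or death. Read-outs were clinical signs of toxicity and mortality.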

diabetic rats = assay: Full thickness excision wound model in STZ-nicotinamide diabetic rats; format: in vivo, Wistar male albino rats
[2] = biological target: HIF-1α prolyl hydroxylase-2 (PHD2); settings: PHD2 inhibition; cited from earlier work
[3] = Phase 2 trial; cited from earlier work

Which IC50 [1] does the source give for `c1ccc(-c2cc(-c3ccccc3)n(CN(c3ccccc3)c3ccccc3)n2)cc1` [CDPA, N-[(3,5-diphenylpyrazol-1-yl)methyl] -N-phenylaniline] here?
The IC50 was 132 µg/mL (≈ 328 µM).

With `c1ccc(-c2cc(-c3ccccc3)n(Cn3cccn3)n2)cc1` [CP, 3,5-Diphenyl-1-(pyrazole-1-ylmethyl) pyrazole] as the molecule, how does the IC50 [1] read?
Its IC50 is 111 µg/mL (≈ 371 µM).

And the “Activity compared to the positive control hyaluronic acid” value (3T3-L1 cells)?
Its value is “comparable activity”.

With Hyaluronic acid [reference compound] as the molecule, how does the “3T3-L1 IC50” value ([1]; MTT assay, 3T3-L1) read?
Its value is 112.59 µg/mL.

With `c1ccc(-c2cc(-c3ccccc3)n(Cn3ccnc3)n2)cc1` [CI, 1-(Imidazol-1-ylmethyl) −3,5-diphenylpyrazole] as the molecule, how does the “Acute oral toxicity outcome” value (mice; oral, 2000 mg kg^−1) read?
The value was “died”.

What about the “Acute oral toxicity outcome” value (mice; oral, 5, 50, and 300 mg kg^−1) of the same molecule?
The value was “no adverse effects or fatality”.

And the “Wound contraction (%)” value (diabetic rats; High dose 150 mg kg^−1, oral, Day 3)?
The value was 24.5 ± 0.48 %.

What about the “Wound contraction (%)” value (diabetic rats; High dose 150 mg kg^−1, oral, Day 7) of the same molecule?
The value was 31.25 ± 0.39 %.

What about the “Wound contraction (%)” value (diabetic rats; High dose 150 mg kg^−1, oral, Day 11) of the same molecule?
The value was 64.00 ± 0.44 %.

And the “Wound contraction (%)” value (diabetic rats; Low dose 75 mg kg^−1, oral, Day 3)?
The value was 18.25 ± 0.55 %.

What about the “Wound contraction (%)” value (diabetic rats; Low dose 75 mg kg^−1, oral, Day 7) of the same molecule?
The value was 24.50 ± 0.30 %.

What about the “Wound contraction (%)” value (diabetic rats; Low dose 75 mg kg^−1, oral, Day 11) of the same molecule?
Its value is 41.5 ± 0.43 %.

What about the “Wound contraction (%)” value (diabetic rats; Low dose 75 mg kg^−1, oral, Day 15) of the same molecule?
Its value is 55.77 ± 0.42 %.

And the “Wound healing in rats” value (diabetic rats; oral, diabetic rats)?
Its value is “improved wound healing”.

And the IC50 [1]?
The IC50 was 107 µg/mL (≈ 355 µM).

And the “Activity compared to the positive control hyaluronic acid” value (3T3-L1 cells)?
The value was “comparable activity”.

What does the source list for `O=C(O)CNC(=O)c1nc(Cl)c2ccccc2c1O` [FG-2216]?
IC50 [2]: 3.9 µM; Fatal outcome [3]: one patient died of hepatic necrosis; Liver enzyme test results [3]: aberrant liver enzyme test results
